From PubChem BioAssay
The source made the active and inactive calls.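 Rule for the calls, unless noted: active = viability at or below 30% in both replicate assays; inconclusive = viability at or below 30% in just one of the two assays; inactive = the rest.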

Key:
[1] = reducers of endogenous Her2 protein level, primary screen, SKBR3 breast tumor cells, AlphaScreen, ATP viability (AID 461;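 active = Her2 level under about 52% in both replicate screens, with viability over 70% of control, limit read from the data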;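 for Her2 level: lower value means less Her2 protein in the cells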;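 for viability: percent of carrier control wells set as 100% viability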); settings: 18-24 h, measured here: SKBR3 viability, ATP luminescence, at 10 µM
[2] = molecular target: Receptor tyrosine-protein kinase erbB-2 (Homo sapiens) (UniProt P04626); experiment: as above; settings: 18-24 h, at 10 µM, stronger effect = lower value
[3] = SK-BR-3 cell growth inhibitors, pilot screen, 24 h, human (AID 572;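 active = viability at or below 10% of carrier control in both of two separate runs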;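 note: compound exposure lasted between 18 and 24 h rather than exactly 24 h; 100% = carrier-treated control wells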); settings: SK-BR-3 viability, CellTiter-Glo luminescence, at 10 µM, stronger effect = lower value
[4] = HUVEC growth inhibition – cell-based, human, primary screen (AID 575); settings: HUVEC proliferation, CellTiter-Glo luminescence, 72 h; at 10 µM; stronger effect = lower value;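 note: 100% = median of untreated cell wells with 0.1% DMSO on each plate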
In short: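 Assay system: primary human umbilical vein endothelial cells / Buffer or medium: endothelial basal medium with 2% FBS plus growth supplements / Compound dosing: one dose, 10 µM final, 0.1% DMSO / Timing: 72 h treatment at 37 °C / Signal: CTG luminescence / Benchmarks: 32 DMSO-only cell-control wells (high), 32 MePR drug-control wells (low) per plate / Plate: collagen-coated 384-well format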

[5] = growth inhibitors of H69AR lung tumor, primary screen, human, duplicate replicates (AID 580;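 active = viability at or under a set limit in both replicates, limit being median viability minus 3 SD, cut at about 48% in these data, passing the limit was not always enough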;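 note: 100% = mean luminescence of untreated wells and 0% = no signal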); settings: H69AR lung tumor cells viability, ATP luminescence, 72 h; at 10 µM; stronger effect = lower value
[6] = reversal of MRP1-mediated doxorubicin resistance, pilot screen, H69AR cells, doxorubicin co-treatment (AID 601;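 active = viability loss from added drug above about 55%, and viability with drug at most 40%, in both replicates, limit read from the data, passing the limit was not always enough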); settings: CellTiter-Glo, 72 h, at 10 µM; for differential viability (reversal): stronger effect = higher value
[7] = 384-well plate pilot, post-Golgi transport modulator project, inhibition of yeast transport mutant growth (AID 636; in the data active = inhibition above about 31%); settings: absorbance 615 nm, about 18 h, stronger effect = higher value
[8] = growth suppression of yeast trafficking mutant, preliminary HTS, modulators of trafficking downstream of Golgi apparatus project, 1536-format plate, OD 615 nm (AID 637; in the data active = inhibition above about 30%); settings: yeast transport mutant growth, absorbance 615 nm, 18 h; stronger effect = higher value
[9] = H69AR cells + 2 uM doxorubicin, measured here: viability with 2 uM doxorubicin, stronger effect = lower value
[10] = H69AR cells, compound alone cytotoxicity

Receptor tyrosine-protein kinase erbB-2 (Homo sapiens), sequence (P04626 whole entry, looked up): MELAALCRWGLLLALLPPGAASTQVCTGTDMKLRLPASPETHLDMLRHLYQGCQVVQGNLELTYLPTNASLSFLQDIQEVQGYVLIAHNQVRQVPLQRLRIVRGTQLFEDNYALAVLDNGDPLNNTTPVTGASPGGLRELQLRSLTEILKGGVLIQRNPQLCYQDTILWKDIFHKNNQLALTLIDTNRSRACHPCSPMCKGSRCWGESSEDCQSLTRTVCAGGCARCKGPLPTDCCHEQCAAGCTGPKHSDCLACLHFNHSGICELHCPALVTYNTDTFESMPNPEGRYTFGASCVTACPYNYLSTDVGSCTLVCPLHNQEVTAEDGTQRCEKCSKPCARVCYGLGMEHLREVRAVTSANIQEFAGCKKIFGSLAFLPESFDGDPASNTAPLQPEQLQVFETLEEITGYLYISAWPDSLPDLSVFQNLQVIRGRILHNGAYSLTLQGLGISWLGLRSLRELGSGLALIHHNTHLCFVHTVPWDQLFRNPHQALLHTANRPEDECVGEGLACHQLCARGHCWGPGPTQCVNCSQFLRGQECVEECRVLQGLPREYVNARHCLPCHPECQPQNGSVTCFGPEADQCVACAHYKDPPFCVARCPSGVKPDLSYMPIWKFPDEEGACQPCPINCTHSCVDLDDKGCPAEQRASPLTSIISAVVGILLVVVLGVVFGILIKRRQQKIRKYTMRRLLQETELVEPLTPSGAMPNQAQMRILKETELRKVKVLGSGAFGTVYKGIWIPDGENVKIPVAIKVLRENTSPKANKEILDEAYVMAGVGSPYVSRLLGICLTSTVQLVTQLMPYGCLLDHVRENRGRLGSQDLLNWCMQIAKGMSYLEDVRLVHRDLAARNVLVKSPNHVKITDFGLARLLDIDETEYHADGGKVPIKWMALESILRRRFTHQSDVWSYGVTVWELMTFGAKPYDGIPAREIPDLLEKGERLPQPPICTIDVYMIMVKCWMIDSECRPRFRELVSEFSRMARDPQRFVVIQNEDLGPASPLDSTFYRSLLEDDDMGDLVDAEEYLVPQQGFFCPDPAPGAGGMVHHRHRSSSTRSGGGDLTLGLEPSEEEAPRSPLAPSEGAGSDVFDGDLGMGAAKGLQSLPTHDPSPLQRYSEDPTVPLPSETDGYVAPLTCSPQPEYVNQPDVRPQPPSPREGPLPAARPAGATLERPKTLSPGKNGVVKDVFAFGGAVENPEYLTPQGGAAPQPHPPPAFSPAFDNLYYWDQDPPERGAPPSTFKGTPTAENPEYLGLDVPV

SMILES	viability [1]	Her2 level [2]	viability [3]	viability [4]	viability [5]	differential viability (reversal) ([6]; H69AR cells + 2 uM doxorubicin)	viability [6, 9]	viability [6, 10]	inhibition [7]	inhibition [8]
N#Cc1nc(COc2ccc(Br)cc2)oc1N1CCCC1	99%	90% (inactive)	99% (inactive)	89.4% (inactive)	87.5% (inactive)	0.745% (inactive)	86.7%	87.5%	-7.07% (inactive)	0.66% (inactive)
CC1Cc2ccccc2N1S(=O)(=O)c1cccc(C(=O)OCC(=O)NC2CCS(=O)(=O)C2)c1 (stereo not given)	88%	82.5% (inactive)	88% (inactive)	89.1% (inactive)	97.2% (inactive)	12.3% (inactive)	84.9%	97.2%	-6.4% (inactive)	-3.61% (inactive)
CSc1nnc(-c2ccc(NC(=O)CCc3ccccc3)cc2)n1C	91.5%	82.5% (inactive)	91.5% (inactive)	111% (inactive)	87% (inactive)	-2.53% (inactive)	89.5%	87%	-4.59% (inactive)	3.11% (inactive)
O=S(=O)(c1ccccc1)c1nc(-c2cccs2)oc1NCC1CCCO1 (stereo not given)	84.5%	97% (inactive)	84.5% (inactive)	87.9% (inactive)	99.7% (inactive)	-2.42% (inactive)	102%	99.7%	2.67% (inactive)	10.7% (inactive)
COc1ccccc1C(=O)N1CCNC(=O)C1CC(=O)Nc1ccc(Cl)cc1 (stereo not given)	97.5%	89.5% (inactive)	97.5% (inactive)	99.6% (inactive)	95.5% (inactive)	-2.83% (inactive)	98.3%	95.5%	1.71% (inactive)	-2.74% (inactive)
CCOc1ccc2c(c1)sc1nc(C(=O)OC)cc(=O)n12	94%	84% (inactive)	94% (inactive)	104% (inactive)	84.8% (inactive)	-0.545% (inactive)	85.4%	84.8%	-6.49% (inactive)	-6% (inactive)
Fc1ccccc1-c1nc(NCCCN2CCOCC2)c2ccccc2n1	94%	107% (inactive)	94% (inactive)	85.6% (inactive)	72.2% (inactive)	-7.69% (inactive)	79.9%	72.2%	-0.68% (inactive)	9.21% (inactive)
COc1ccc(C)cc1NCc1cccc(OC)c1OC	75.5%	90.5% (inactive)	75.5% (inactive)	87.2% (inactive)	102% (inactive)	-6.87% (inactive)	109%	102%	-5.41% (inactive)	-6.39% (inactive)
Cn1c(=O)c2c(nc(NCc3ccccc3)n2CCCc2ccccc2)n(C)c1=O	84%	88% (inactive)	84% (inactive)	69.5% (inactive)	83.4% (inactive)	-9.82% (inactive)	93.2%	83.4%	-0.81% (inactive)	-3.11% (inactive)
Cc1ccc(NC(=O)Cn2cccc2)cc1Cl	94%	85% (inactive)	94% (inactive)	98.5% (inactive)	96.3% (inactive)	17.9% (inactive)	78.5%	96.3%	-5.95% (inactive)	-3.67% (inactive)
CCOC(=O)C1=C(c2ccccc2)Nc2nc(C)nn2C1c1cccc(OC)c1OC (stereo not given)	111%	130% (inactive)	111% (inactive)	90.6% (inactive)	90.2% (inactive)	36.8% (inactive)	53.4%	90.2%	-2.24% (inactive)	-0.66% (inactive)
CC1CCN(CCn2c(=S)[nH]c3ncccc3c2=O)CC1	98.5%	95% (inactive)	98.5% (inactive)	78.6% (inactive)	104% (inactive)	9.6% (inactive)	93.9%	104%	-2.89% (inactive)	0.83% (inactive)
COc1ccc(CN(CC(=O)NCc2ccco2)C(=O)CCC(=O)Nc2nccs2)cc1	96%	104% (inactive)	96% (inactive)	85.5% (inactive)	101% (inactive)	11% (inactive)	89.6%	101%	1.22% (inactive)	-2.13% (inactive)
COc1ccc(C(=O)NCCSc2ccccn2)cc1	97%	108% (inactive)	97% (inactive)	102% (inactive)	96% (inactive)	17.4% (inactive)	78.6%	96%	-7.07% (inactive)	0.32% (inactive)
Cc1nc2ccccn2c1/C(O)=C1\C(=O)C(=O)N(CCN2CCOCC2)C1c1cccs1 (stereo not given)	94.5%	90.5% (inactive)	94.5% (inactive)	108% (inactive)	98.7% (inactive)	4.16% (inactive)	94.6%	98.7%	-8.78% (inactive)	0.67% (inactive)
COc1ccc(-n2ccnc2SCC(=O)NCc2ccc3c(c2)OCO3)cc1	128%	89.5% (inactive)	128% (inactive)	95.3% (inactive)	87.2% (inactive)	-5.35% (inactive)	92.6%	87.2%	-2.73% (inactive)	-1.9% (inactive)
COc1ccc(-c2cc(C(F)(F)F)n3ncc(C(=O)NCC4CCCO4)c3n2)cc1 (stereo not given)	84%	116% (inactive)	84% (inactive)	78.9% (inactive)	41.7% (active)	-5.95% (inactive)	47.6%	41.7%	-1.54% (inactive)	-3.67% (inactive)
N=c1c(C(=O)NCc2ccc(F)cc2)cc2c(=O)n3ccccc3nc2n1CCCN1CCOCC1	95%	74.5% (inactive)	95% (inactive)	82.8% (inactive)	76.6% (inactive)	-8.96% (inactive)	85.6%	76.6%	0.78% (inactive)	10.8% (inactive)
N#Cc1c(-c2ccccc2)nc(SCc2nc(N)nc(N3CCCCC3)n2)[nH]c1=O	90.5%	86.5% (inactive)	90.5% (inactive)	81.5% (inactive)	99.9% (inactive)	-2.35% (inactive)	102%	99.9%	-6% (inactive)	5.08% (inactive)
Cn1c(=O)oc2cc(S(=O)(=O)NCCC(=O)N3CCc4ccccc4C3)ccc21	102%	87.5% (inactive)	102% (inactive)	96.6% (inactive)	99.3% (inactive)	7.68% (inactive)	91.6%	99.3%	-8.36% (inactive)	6.19% (inactive)
O=S(=O)(c1ccc2nc(Cc3cccc(C(F)(F)F)c3)[nH]c2c1)N1CCOCC1	104%	91% (inactive)	104% (inactive)	67.9% (inactive)	82.9% (inactive)	3.53% (inactive)	79.4%	82.9%	-1.69% (inactive)	-0.16% (inactive)
O=C(Cn1cnc2c(oc3ccccc32)c1=O)N1CCN(c2ccccc2)CC1	95%	91.5% (inactive)	95% (inactive)	91.6% (inactive)	84.9% (inactive)	-2.86% (inactive)	87.7%	84.9%	-0.66% (inactive)	3.65% (inactive)
O=C(Nc1ccc(CN2CCCCC2)cc1)c1ccc2c(c1)OCO2	80.5%	75% (inactive)	80.5% (inactive)	98.8% (inactive)	91.6% (inactive)	11.9% (inactive)	79.7%	91.6%	-2.5% (inactive)	-4.44% (inactive)
Cc1ccc(NC(=O)CSc2nnc(-c3cnccn3)n2Cc2ccco2)cc1C	80.5%	93% (inactive)	80.5% (inactive)	80.6% (inactive)	104% (inactive)	6.65% (inactive)	97.5%	104%	-1.82% (inactive)	-7.67% (inactive)
CCCCc1noc2c1/C(=N\O)CC(c1ccccc1)C2 (stereo not given)	86%	82.5% (inactive)	86% (inactive)	108% (inactive)	90.5% (inactive)	-0.815% (inactive)	91.3%	90.5%	3.11% (inactive)	-3.77% (inactive)
CCCCN(CC)S(=O)(=O)c1ccc2c(c1)CCCN2C(C)=O	88%	79.5% (inactive)	88% (inactive)	88.9% (inactive)	104% (inactive)	0.71% (inactive)	103%	104%	-2.37% (inactive)	0.48% (inactive)
Cc1cc(C2C(C#N)=C(N)SC(N)=C2C#N)c(C)s1	107%	100% (inactive)	107% (inactive)	82.4% (inactive)	94.7% (inactive)	7.28% (inactive)	87.5%	94.7%	-2.89% (inactive)	7.21% (inactive)
Cn1cnc(S(=O)(=O)Nc2ccc(C(F)(F)F)cc2)c1	86%	98.5% (inactive)	86% (inactive)	105% (inactive)	91.7% (inactive)	6.29% (inactive)	85.4%	91.7%	1.41% (inactive)	-11.7% (inactive)
CC1CCN(C(=O)Cn2c(=O)oc3ccccc32)CC1	86.5%	108% (inactive)	86.5% (inactive)	95.1% (inactive)	90.7% (inactive)	6.24% (inactive)	84.5%	90.7%	0.53% (inactive)	-6.55% (inactive)
